Experiments:
Trehalose-phosphatase [1] = target: T1, Trehalose-phosphatase (Brugia malayi, UniProt A8NS89); test: Reversible competitive inhibition of Brugia malayi T6PP using T6P as substrate by Lineweaver-Burk plot analysis
T1 sequence (A8NS89 whole entry): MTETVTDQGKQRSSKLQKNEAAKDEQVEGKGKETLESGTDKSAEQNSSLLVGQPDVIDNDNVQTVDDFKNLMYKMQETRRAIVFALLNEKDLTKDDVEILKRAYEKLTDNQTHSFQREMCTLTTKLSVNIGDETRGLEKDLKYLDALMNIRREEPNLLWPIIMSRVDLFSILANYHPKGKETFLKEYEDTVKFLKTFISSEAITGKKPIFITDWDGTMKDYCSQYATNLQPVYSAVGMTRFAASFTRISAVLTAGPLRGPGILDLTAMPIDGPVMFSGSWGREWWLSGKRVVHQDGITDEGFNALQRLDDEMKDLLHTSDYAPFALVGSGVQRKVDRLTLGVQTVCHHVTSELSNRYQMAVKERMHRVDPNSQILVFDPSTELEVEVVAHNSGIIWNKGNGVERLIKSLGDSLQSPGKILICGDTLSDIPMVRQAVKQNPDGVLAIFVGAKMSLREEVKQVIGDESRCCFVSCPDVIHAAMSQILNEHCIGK

[2] = test system: Salmonella enterica subsp. enterica serovar Typhimurium; test: Inhibition of Salmonella typhimurium T6PP using T6P as substrate assessed as fraction of enzyme unbound with compound by measuring ratio of initial velocities of T6P substrate hydrolysis in presence and absence of compound at 1 mM after 5 mins by BioMol green dye based HTS assay
In short: (§1)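 Freshly purified St-T6PP or Sb-T6PP (5–25 nM) in 50 mM Hepes pH 7.5, 25 mM NaCl, 2 mM MgCl₂, 5% glycerol at 25 °C. T6P at half saturation (Km) for each enzyme. Hydrolysis rate was compared with and without 1 mM inhibitor; phosphate read at 625 nm after 30 min incubation. The ratio VI/V gives the fraction of enzyme not inhibitor-bound.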

[3] = target: T2, Trehalose-phosphatase (Brugia malayi) (UniProt A8NS89); test: Inhibition of Brugia malayi T6PP using T6P as substrate assessed as fraction of enzyme unbound with compound by measuring ratio of initial velocities of T6P substrate hydrolysis in presence and absence of compound at 1 mM […] by BioMol green dye based HTS assay
T2 sequence (whole entry): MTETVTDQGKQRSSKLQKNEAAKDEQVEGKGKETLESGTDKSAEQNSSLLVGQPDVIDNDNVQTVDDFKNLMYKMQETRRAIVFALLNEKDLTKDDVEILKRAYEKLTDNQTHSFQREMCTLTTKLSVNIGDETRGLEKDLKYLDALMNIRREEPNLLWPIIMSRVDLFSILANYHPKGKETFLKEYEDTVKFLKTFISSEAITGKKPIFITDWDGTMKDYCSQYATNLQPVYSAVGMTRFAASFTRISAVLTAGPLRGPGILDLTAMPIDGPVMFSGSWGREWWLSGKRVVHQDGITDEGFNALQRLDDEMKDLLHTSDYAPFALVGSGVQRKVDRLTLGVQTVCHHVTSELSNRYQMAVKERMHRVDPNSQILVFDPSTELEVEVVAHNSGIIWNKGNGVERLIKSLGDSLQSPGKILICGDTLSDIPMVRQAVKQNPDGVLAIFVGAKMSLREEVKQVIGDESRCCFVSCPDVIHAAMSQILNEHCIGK

Shigella boydii [4] = test: Inhibition of Shigella boydii T6PP using T6P as substrate assessed as fraction of enzyme unbound with compound by measuring ratio of initial velocities of T6P substrate hydrolysis in presence and absence of compound at 1 mM after 5 mins by BioMol green dye based HTS assay; in short: as §1
Ascaris suum [5] = test: Inhibition of Ascaris suum T6PP using T6P as substrate assessed as fraction of enzyme unbound with compound by measuring ratio of initial velocities of T6P substrate hydrolysis in presence and absence of compound at 1 mM after 5 mins by BioMol green dye based HTS assay
In short: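 T6P is at half saturation ([T6P] = Km), with and without 1 mM inhibitor, at 25 °C. Released phosphate is detected with dye (30 min incubation) by A625. The reported value is V_I/V, the initial-velocity ratio.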

[6] = Inhibition of Salmonella typhimurium T6PP using T6P as substrate by Lineweaver-Burk plot analysis; set-up: species or system Salmonella enterica subsp. enterica serovar Typhimurium
In short: (§2)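 Continuous phosphate-release assay (EnzChek, MESG/purine nucleoside phosphorylase) at 25 °C. Initial velocities of T6P hydrolysis by T6PP were taken at varied T6P with inhibitor at 0, Ki and 2×Ki. Km and Vmax come from double-reciprocal plots.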

Ascaris suum [7] = test: Inhibition of Ascaris suum T6PP assessed as Km for substrate using T6P as substrate by Lineweaver-Burk plot analysis; in short: as §2
[8] = Inhibition of Ascaris suum T6PP using T6P as substrate by Lineweaver-Burk plot analysis
Escherichia coli = conditions: 200 uM
[9] = test system: Salmonella enterica subsp. enterica serovar Typhimurium; test: Inhibition of Salmonella typhimurium T6PP assessed as Vmax for substrate using T6P as substrate by Lineweaver-Burk plot analysis; in short: as §2
Shigella boydii [10] = test: Inhibition of Shigella boydii T6PP assessed as Vmax for substrate using T6P as substrate by Lineweaver-Burk plot analysis; in short: as §2
Ascaris suum [11] = test: Inhibition of Ascaris suum T6PP assessed as Vmax for substrate using T6P as substrate by Lineweaver-Burk plot analysis; in short: as §2
[12] = test system: Bacteroides thetaiotaomicron; conditions: 200 uM
Trehalose-phosphatase [13] = target: T1, Trehalose-phosphatase; test: Competitive inhibition of Brugia malayi T6PP using T6P as substrate by Lineweaver-Burk plot analysis; in short: as §2
[14] = test system: Salmonella enterica subsp. enterica serovar Typhimurium; test: Inhibition of Salmonella typhimurium T6PP assessed as Km for substrate using T6P as substrate by Lineweaver-Burk plot analysis; in short: as §2
Shigella boydii [15] = test: Inhibition of Shigella boydii T6PP assessed as Km for substrate using T6P as substrate by Lineweaver-Burk plot analysis; in short: as §2
[16] = Inhibition of Shigella boydii T6PP using T6P as substrate by Lineweaver-Burk plot analysis; in short: as §2
Shigella boydii [17] = test: Activity at Shigella boydii T6PP
[18] = test system: Salmonella enterica subsp. enterica serovar Typhimurium; test: Activity at Salmonella typhimurium T6PP
[19] = test system: Mycobacterium tuberculosis; test: Activity at Mycobacterium tuberculosis T6PP
Ascaris suum [20] = test: Activity at Ascaris suum T6PP
[21] = compound: O=S(=O)(O)OC[C@H]1O[C@H](OCc2ccccc2)[C@H](O)[C@@H](O)[C@@H]1O; test: (§3) Competitive inhibition of Brugia malayi T6PP assessed as Km for substrate using T6P as substrate by Lineweaver-Burk plot analysis; in short: as §2
[22] = compound: CCCCCCCCc1ccc(O[C@H]2O[C@H](COS(=O)(=O)O)[C@@H](O)[C@H](O)[C@H]2O)cc1; test: as §3; in short: as §2
[23] = compound: CCCCCCc1ccc(O[C@H]2O[C@H](COS(=O)(=O)O)[C@@H](O)[C@H](O)[C@H]2O)cc1; test: as §3; in short: as §2
[24] = compound: CCCCCCCCc1ccc(O[C@@H]2O[C@H](COS(=O)(=O)O)[C@@H](O)[C@H](O)[C@H]2O)cc1; test: as §3; in short: as §2
[25] = compound: O=S(=O)(O)OC[C@H]1O[C@H](Oc2ccccc2)[C@H](O)[C@@H](O)[C@@H]1O; test: (§4) Reversible competitive inhibition of Brugia malayi T6PP assessed as Km for substrate using T6P as substrate by Lineweaver-Burk plot analysis
[26] = compound: O=S(=O)(O)OC[C@H]1O[C@@H](Oc2ccccc2)[C@H](O)[C@@H](O)[C@@H]1O; test: as §4
[27] = compound: O=S(=O)(O)OC[C@H]1O[C@H](OCc2ccccc2)[C@H](O)[C@@H](O)[C@@H]1O; test: (§5) Competitive inhibition of Brugia malayi T6PP assessed as Vmax for substrate using T6P as substrate by Lineweaver-Burk plot analysis; in short: as §2
[28] = compound: CCCCCCCCc1ccc(O[C@H]2O[C@H](COS(=O)(=O)O)[C@@H](O)[C@H](O)[C@H]2O)cc1; test: as §5; in short: as §2
[29] = compound: CCCCCCc1ccc(O[C@H]2O[C@H](COS(=O)(=O)O)[C@@H](O)[C@H](O)[C@H]2O)cc1; test: as §5; in short: as §2
[30] = compound: CCCCCCCCc1ccc(O[C@@H]2O[C@H](COS(=O)(=O)O)[C@@H](O)[C@H](O)[C@H]2O)cc1; test: as §5; in short: as §2
[31] = compound: O=S(=O)(O)OC[C@H]1O[C@H](Oc2ccccc2)[C@H](O)[C@@H](O)[C@@H]1O; test: (§6) Reversible competitive inhibition of Brugia malayi T6PP assessed as Vmax for substrate using T6P as substrate by Lineweaver-Burk plot analysis
[32] = compound: O=S(=O)(O)OC[C@H]1O[C@@H](Oc2ccccc2)[C@H](O)[C@@H](O)[C@@H]1O; test: as §6
[33] = substrate: O=P(O)(O)OC[C@H]1O[C@@H](Oc2ccccc2)[C@H](O)[C@@H](O)[C@@H]1O; test: Activity at Brugia malayi T6PP
[34] = substrate: CCCCCCCCc1ccc(O[C@H]2O[C@H](COS(=O)(=O)O)[C@@H](O)[C@H](O)[C@H]2O)cc1; conditions: Pseudomonas putida KT2440; 200 uM
[35] = substrate: CCCCCCCCc1ccc(O[C@H]2O[C@H](COS(=O)(=O)O)[C@@H](O)[C@H](O)[C@H]2O)cc1; conditions: Pseudomonas putida KT2440; 200 uM; remark: listed apart in the source

In the case of `O=S(=O)(O)OC[C@H]1O[C@@H](Oc2ccccc2)[C@H](O)[C@@H](O)[C@@H]1O`, the Ki (Trehalose-phosphatase [1]) is reported as 800 to 830 µM, the Ratio [2] is reported as 0.81 and the Ratio [3] is reported as 0.52. The Ratio (Shigella boydii [4]) was 0.76 and the Ratio (Ascaris suum [5]) was 0.92.

Molecule `CCCCCCCCc1ccc(O[C@H]2O[C@H](COS(=O)(=O)O)[C@@H](O)[C@H](O)[C@H]2O)cc1` has a Ki [6] of 56 µM, a Km (Ascaris suum [7]) of 406 µM and a Ki [8] of 80 to 84 µM. It also gave a Vmax (Escherichia coli) of 0.0605 µM/s, a Vmax [9] of 0.173 µM/s and a Vmax (Shigella boydii [10]) of 0.897 µM/s. For the same molecule, the Vmax (Ascaris suum [11]) was 0.48 µM/s, the Vmax [12] was 0.0788 µM/s and the Ki (Trehalose-phosphatase [13]) was 5.3 µM. It also gave a Km [14] of 387 µM, a Km (Shigella boydii [15]) of 246 µM and a Ki [16] of 21 µM.

Molecule `O=P(O)(O)OC[C@H]1O[C@@H](Oc2ccccc2)[C@H](O)[C@@H](O)[C@@H]1O` has a kcat (Shigella boydii [17]) of 0.71 ×10⁻² /s, a Ratio [2] of 0.77 and a Ratio [3] of 0.79. For the same molecule, the kcat [18] was 0.41 ×10⁻² /s, the Ratio (Shigella boydii [4]) was 0.94 and the Ratio (Ascaris suum [5]) was 0.98. The kcat [19] was 0.71 ×10⁻² /s and the kcat (Ascaris suum [20]) was 0.96 ×10⁻² /s.

B1: Trehalose-phosphatase (Brugia malayi), A8NS89 (protein)
chain: MTETVTDQGKQRSSKLQKNEAAKDEQVEGKGKETLESGTDKSAEQNSSLLVGQPDVIDNDNVQTVDDFKNLMYKMQETRRAIVFALLNEKDLTKDDVEILKRAYEKLTDNQTHSFQREMCTLTTKLSVNIGDETRGLEKDLKYLDALMNIRREEPNLLWPIIMSRVDLFSILANYHPKGKETFLKEYEDTVKFLKTFISSEAITGKKPIFITDWDGTMKDYCSQYATNLQPVYSAVGMTRFAASFTRISAVLTAGPLRGPGILDLTAMPIDGPVMFSGSWGREWWLSGKRVVHQDGITDEGFNALQRLDDEMKDLLHTSDYAPFALVGSGVQRKVDRLTLGVQTVCHHVTSELSNRYQMAVKERMHRVDPNSQILVFDPSTELEVEVVAHNSGIIWNKGNGVERLIKSLGDSLQSPGKILICGDTLSDIPMVRQAVKQNPDGVLAIFVGAKMSLREEVKQVIGDESRCCFVSCPDVIHAAMSQILNEHCIGK
B1 showed a Km [21] of 127 µM, a Km [22] of 229 µM and a Km [23] of 234 µM. The Km [24] was 156 µM, the Km [25] was 109 µM and the Km [26] was 126 µM. It also gave a Vmax [27] of 0.457 µM/s, a Vmax [28] of 0.924 µM/s and a Vmax [29] of 0.375 µM/s. For the same molecule, the Vmax [30] was 0.584 µM/s, the Vmax [31] was 0.496 µM/s and the Vmax [32] was 0.57 µM/s. It also gave a kcat [33] of 1.4 ×10⁻² /s.

B2: D-glycero-beta-D-manno-heptose-1,7-bisphosphate 7-phosphatase (Pseudomonas putida (strain ATCC 47054 / DSM 6125 / NCIMB 11950 /KT2440)), Q88RS0 (protein)
chain: MKLLILDRDGVINYDSDAYIKTLEEWVPIPGSVDAIAQLSKAGWTVAVATNQSGIARGYYPLATLEAMHARLRALVAEQGGEVGHIVYCPHGPDEGCDCRKPKPGMLRAIAEHYQIGLEGVWFVGDSKGDLEAALAVGAQPVLVKTGKGERTLEKGVPETTLIFDDLAAIARELI
B2 showed a Vmax [34] of 0.0175 µM/s and a Vmax [35] of 0.106 µM/s.
